In ChEMBL document CHEMBL4371053, “A novel tetrazole analogue of resveratrol is a potent anticancer agent” (Bioorg Med Chem Lett, 2019):
The source made the active and inactive calls. No cut-off for these calls is given here.

How the values were obtained:
[1] = tested on: NCI-H460; assay: Growth inhibition of human NCI-H460 cells at 10 uM after 48 hrs by sulforhodamine B assay relative to control; assay type: functional; conditions: NCI-H460, 48 h, values are per cent of control
Method in brief: (§1)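 NCI-60 single-dose screen. Cells exposed to 10⁻⁵ M or to vehicle for 48 h. Growth measured by sulforhodamine B optical density before and after exposure. Reported as percent growth relative to vehicle control and to time-zero cell number; negative values indicate cell kill.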

[2] = tested on: MDA-MB-435; assay: Growth inhibition of human MDA-MB-435 cells at 10 uM after 48 hrs by sulforhodamine B assay relative to control; assay type: functional; conditions: MDA-MB-435, 48 h, values are per cent of control; method in brief: as §1
[3] = tested on: A498; assay: Growth inhibition of human A498 cells at 10 uM after 48 hrs by sulforhodamine B assay relative to control; assay type: functional; conditions: A498, 48 h, values are per cent of control; method in brief: as §1
[4] = tested on: CCRF-CEM; assay: Growth inhibition of human CCRF-CEM cells incubated for 48 hrs by sulforhodamine B assay; assay type: functional
Method in brief: (§2)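 NCI-60 five-dose study at 10⁻⁴, 10⁻⁵, 10⁻⁶, 10⁻⁷ and 10⁻⁸ M, 48 h incubation. Growth determined from sulforhodamine B optical density before and after exposure, relative to vehicle control and time-zero counts. GI₅₀ is the molar concentration giving 50% growth inhibition.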

[5] = tested on: HL-60(TB); assay: Growth inhibition of human HL-60(TB) cells incubated for 48 hrs by sulforhodamine B assay; assay type: functional; conditions: HL-60, 48 h; method in brief: as §2
[6] = tested on: RPMI-8226; assay: Growth inhibition of human RPMI8226 cells incubated for 48 hrs by sulforhodamine B assay; assay type: functional; conditions: RPMI-8226, 48 h; method in brief: as §2
[7] = tested on: HOP-62; assay: Growth inhibition of human HOP62 cells incubated for 48 hrs by sulforhodamine B assay; assay type: functional; conditions: HOP-62, 48 h; method in brief: as §2
[8] = tested on: NCI-H23; assay: Growth inhibition of human NCI-H23 cells incubated for 48 hrs by sulforhodamine B assay; assay type: functional; conditions: NCI-H23, 48 h; method in brief: as §2
[9] = tested on: NCI-H522; assay: Growth inhibition of human NCI-H522 cells incubated for 48 hrs by sulforhodamine B assay; assay type: functional; conditions: NCI-H522, 48 h; method in brief: as §2
[10] = tested on: COLO 205; assay: Growth inhibition of human COLO205 cells incubated for 48 hrs by sulforhodamine B assay; assay type: functional; conditions: COLO 205, 48 h; method in brief: as §2
[11] = tested on: HCC 2998; assay: Growth inhibition of human HCC2998 cells incubated for 48 hrs by sulforhodamine B assay; assay type: functional; conditions: HCC 2998, 48 h; method in brief: as §2
[12] = tested on: HCT-116; assay: Growth inhibition of human HCT116 cells incubated for 48 hrs by sulforhodamine B assay; assay type: functional; conditions: HCT-116, 48 h; method in brief: as §2
[13] = tested on: HT-29; assay: Growth inhibition of human HT-29 cells incubated for 48 hrs by sulforhodamine B assay; assay type: functional; conditions: HT-29, 48 h; method in brief: as §2
[14] = tested on: SW-620; assay: Growth inhibition of human SW620 cells incubated for 48 hrs by sulforhodamine B assay; assay type: functional; conditions: SW-620, 48 h
Method in brief: (§3)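 NCI-60 screen run per Rubinstein protocol. Sulforhodamine B optical density was read before and after 48 h exposure to compound or vehicle. The single-dose pass at 10⁻⁵ M reported percent growth relative to vehicle control and time-zero cell number. The five-dose follow-up used 10⁻⁴ to 10⁻⁸ M, giving GI₅₀ as the molar concentration causing 50% growth inhibition.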

[15] = tested on: SF-268; assay: Growth inhibition of human SF268 cells incubated for 48 hrs by sulforhodamine B assay; assay type: functional; conditions: SF-268, 48 h; method in brief: as §2
[16] = tested on: SF-295; assay: Growth inhibition of human SF295 cells incubated for 48 hrs by sulforhodamine B assay; assay type: functional; conditions: SF-295, 48 h; method in brief: as §2
[17] = tested on: SF-539; assay: Growth inhibition of human SF539 cells incubated for 48 hrs by sulforhodamine B assay; assay type: functional; conditions: SF-539, 48 h; method in brief: as §2
[18] = tested on: SNB-19; assay: Growth inhibition of human SNB19 cells incubated for 48 hrs by sulforhodamine B assay; assay type: functional; conditions: SNB-19, 48 h; method in brief: as §3
[19] = tested on: SNB-75; assay: Growth inhibition of human SNB75 cells incubated for 48 hrs by sulforhodamine B assay; assay type: functional; conditions: SNB-75, 48 h; method in brief: as §3
[20] = tested on: U-251; assay: Growth inhibition of human U251 cells incubated for 48 hrs by sulforhodamine B assay; assay type: functional; conditions: U-251, 48 h; method in brief: as §3
[21] = tested on: LOX IMVI; assay: Growth inhibition of human LOXIMVI cells incubated for 48 hrs by sulforhodamine B assay; assay type: functional; method in brief: as §2
[22] = tested on: M14; assay: Growth inhibition of human M14 cells incubated for 48 hrs by sulforhodamine B assay; assay type: functional; conditions: M14, 48 h; method in brief: as §2
[23] = tested on: MDA-MB-435; assay: Growth inhibition of human MDA-MB-435 cells incubated for 48 hrs by sulforhodamine B assay; assay type: functional; conditions: MDA-MB-435, 48 h; method in brief: as §2
[24] = tested on: SK-MEL-2; assay: Growth inhibition of human SK-MEL-2 cells incubated for 48 hrs by sulforhodamine B assay; assay type: functional; conditions: SK-MEL-2, 48 h; method in brief: as §2
[25] = tested on: SK-MEL-28; assay: Growth inhibition of human SK-MEL-28 cells incubated for 48 hrs by sulforhodamine B assay; assay type: functional; conditions: SK-MEL-28, 48 h; method in brief: as §2
[26] = tested on: IGROV-1; assay: Growth inhibition of human IGROV1 cells incubated for 48 hrs by sulforhodamine B assay; assay type: functional; conditions: IGROV-1, 48 h; method in brief: as §2
[27] = tested on: OVCAR-3; assay: Growth inhibition of human OVCAR3 cells incubated for 48 hrs by sulforhodamine B assay; assay type: functional; conditions: OVCAR-3, 48 h; method in brief: as §2
[28] = tested on: OVCAR-4; assay: Growth inhibition of human OVCAR4 cells incubated for 48 hrs by sulforhodamine B assay; assay type: functional; conditions: OVCAR-4, 48 h; method in brief: as §2
[29] = tested on: NCI/ADR-RES; assay: Growth inhibition of human NCI/ADR-RES cells incubated for 48 hrs by sulforhodamine B assay; assay type: functional; method in brief: as §2
[30] = tested on: 786-0; assay: Growth inhibition of human 786-0 cells incubated for 48 hrs by sulforhodamine B assay; assay type: functional; conditions: 786-0, 48 h; method in brief: as §2
[31] = tested on: RXF 393; assay: Growth inhibition of human RXF393 cells incubated for 48 hrs by sulforhodamine B assay; assay type: functional; conditions: RXF 393, 48 h; method in brief: as §2
[32] = tested on: UO-31; assay: Growth inhibition of human UO31 cells incubated for 48 hrs by sulforhodamine B assay; assay type: functional; conditions: UO-31, 48 h; method in brief: as §3
[33] = tested on: PC-3; assay: Growth inhibition of human PC3 cells incubated for 48 hrs by sulforhodamine B assay; assay type: functional; conditions: PC-3, 48 h; method in brief: as §2
[34] = tested on: DU-145; assay: Growth inhibition of human DU145 cells incubated for 48 hrs by sulforhodamine B assay; assay type: functional; conditions: DU-145, 48 h; method in brief: as §2
[35] = tested on: MCF7; assay: Growth inhibition of human MCF7 cells incubated for 48 hrs by sulforhodamine B assay; assay type: functional; conditions: MCF7, 48 h; method in brief: as §2
[36] = tested on: MDA-MB-231; assay: Growth inhibition of human MDA-MB-231 cells incubated for 48 hrs by sulforhodamine B assay; assay type: functional; conditions: MDA-MB-231, 48 h; method in brief: as §2
[37] = biological target: Tubulin (Homo sapiens) (UniProt P68371+Q9H4B7+P0DPH7+P68366+Q13509+Q71U36+P04350+Q3ZCM7+P07437+P68363+Q9BQE3+Q6PEY2+Q13885+Q9BVA1+Q9BUF5); assay: Inhibition of tubulin (unknown origin) polymerization at 2 uM by immunoblot analysis; assay type: protein-complex assay
Method in brief: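 Cell-based assay. Cells were treated with compound at 1.0 and 2.0 μM. Polymerized tubulin (pellet) was separated from unpolymerized tubulin (supernatant), and both fractions were immunoblotted with anti-tubulin antibody.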

[38] = Cytotoxicity against stromal cells (unknown origin) assessed as reduction in cell viability by alamar blue assay; assay type: cell-based; conditions: read-out: LD50 (the source's name)

## COc1ccc(/C=C(/c2cc(OC)c(OC)c(OC)c2)c2nnn[nH]2)cc1O
[1]
  growth, % of control at 10 µM: 2.67%
[2]
  growth, % of control at 10 µM: -8.4%
[3]
  growth, % of control at 10 µM: -3.5%
[4]
  GI50: < 0.01 µM
[5]
  GI50: < 0.01 µM
[6]
  GI50: < 0.01 µM
[7]
  GI50: < 0.01 µM
[8]
  GI50: < 0.01 µM
[9]
  GI50: < 0.01 µM
[10]
  GI50: 0.97 µM
[11]
  GI50: < 0.01 µM
[12]
  GI50: < 0.01 µM
[13]
  GI50: 2.2 µM
[14]
  GI50: < 0.01 µM
[15]
  GI50: < 0.01 µM
[16]
  GI50: 5.28 µM
[17]
  GI50: < 0.01 µM
[18]
  GI50: < 0.01 µM
[19]
  GI50: < 0.01 µM
[20]
  GI50: < 0.01 µM
[21]
  GI50: < 0.01 µM
[22]
  GI50: < 0.01 µM
[23]
  GI50: < 0.01 µM
[24]
  GI50: < 0.01 µM
[25]
  GI50: < 0.01 µM
[26]
  GI50: < 0.01 µM
[27]
  GI50: < 0.01 µM
[28]
  GI50: < 0.01 µM
[29]
  GI50: < 0.01 µM
[30]
  GI50: < 0.01 µM
[31]
  GI50: < 0.01 µM
[32]
  GI50: < 0.01 µM
[33]
  GI50: < 0.01 µM
[34]
  GI50: < 0.01 µM
[35]
  GI50: < 0.01 µM
[36]
  GI50: < 0.01 µM
[37]
  inhibition: Active
[38]
  CC50: > 50 µM

## COc1ccc(/C(=C/c2ccc3ccccc3c2)c2nnn[nH]2)cc1OC
[1]
  growth, % of control at 10 µM: 14.1%
[2]
  growth, % of control at 10 µM: -41%
[3]
  growth, % of control at 10 µM: 14.5%
[4]
  GI50: 3.33 µM
[5]
  GI50: 2.56 µM
[6]
  GI50: 4.02 µM
[7]
  GI50: 2.33 µM
[8]
  GI50: 5.29 µM
[9]
  GI50: 1.14 µM
[10]
  GI50: 2.27 µM
[11]
  GI50: 5.2 µM
[12]
  GI50: 2.42 µM
[13]
  GI50: 2.69 µM
[14]
  GI50: 1.36 µM
[15]
  GI50: 6.55 µM
[16]
  GI50: 1.51 µM
[17]
  GI50: 2.38 µM
[18]
  GI50: 7.84 µM
[19]
  GI50: 2.51 µM
[20]
  GI50: 4.46 µM
[21]
  GI50: 5.63 µM
[22]
  GI50: 1.9 µM
[23]
  GI50: 0.3 µM
[24]
  GI50: 4.36 µM
[25]
  GI50: 8.07 µM
[26]
  GI50: 4.23 µM
[27]
  GI50: 1.69 µM
[28]
  GI50: 7.78 µM
[29]
  GI50: 1.03 µM
[30]
  GI50: 5.72 µM
[31]
  GI50: 2.48 µM
[32]
  GI50: 5.59 µM
[33]
  GI50: 2.36 µM
[34]
  GI50: 3.53 µM
[35]
  GI50: 4.12 µM
[36]
  GI50: 12.5 µM
[37]
  inhibition: inactive
[38]
  CC50: > 50 µM
